These results are taken from ChEMBL document CHEMBL1152638, “Natural product leads for drug discovery: isolation, synthesis and biological evaluation of 6-cyano-5-methoxyindolo[2,3-a]carbazole based ligands as antibacterial agents” (Bioorg Med Chem, 2009).

Data set [1] relates to Mycobacterium tuberculosis. Kind of data set: Antitubercular activity against Mycobacterium tuberculosis H37Rv after 16 to 24 hrs by microplate alamar blue assay. The class given is functional. The gist of the method: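 H37Rv (ATCC 27294) in Middlebrook 7H12; twofold dilutions from 12.8 mM DMSO stocks, final 128 to 0.5 μM; 1 × 10^5 cfu/mL inoculum, aerobic 37 °C. Day 7: Tween 80 plus Alamar Blue added, then 16–24 h more. Fluorescence ex 530/em 590 nm; MIC is lowest concentration giving ≥90% reduction versus bacteria-only controls; rifampin, isoniazid positive controls.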
Background: Alamar Blue is a resazurin reagent that responds to reducing activity.

Data set [2] is described as follows: Cytotoxicity against human LoVo cells. The class given is cell-based. The conditions noted are these: read-out: MIC.
Data set [3] in a line: Cytotoxicity against human KB cells. The conditions noted are these: read-out: MIC. The class given is cell-based.
The next data set deals with Bacillus anthracis. The data set can be described thus: Antibacterial activity against Bacillus anthracis deltaANR after 14 hrs by microplate alamar blue assay. The class given is functional.
Another data set deals with Human alphaherpesvirus 2. The data set can be described thus: Antiviral activity against HSV2 infected in mink lung cells assessed as reduction in viral titer at 1 ug/ml. More on the design: scale not given: the % may be the effect or the level left. The class given is functional.

Structures are written as SMILES. ≈ marks a conversion by molar mass, not a printed value. Counter-ions that a name gives are not always drawn.

By MIC is commonly meant the least concentration at which growth counts as inhibited. `CO[C@H]1/C=C/O[C@@]2(C)Oc3c(C)c(O)c4c(O)c(c(/C=N/N5CCN(C)CC5)c(O)c4c3C2=O)NC(=O)/C(C)=C\C=C\[C@H](C)[C@H](O)[C@@H](C)[C@@H](O)[C@@H](C)[C@H](OC(C)=O)[C@@H]1C` [RIFAMPIN]: the lowest concentration to inhibit growth in data set [1] (MIC) was 0.1 µM (≈ 0.0823 µg/mL).

With `NNC(=O)c1ccncc1` [ISONIAZID], it took 0.6 µM (≈ 0.0823 µg/mL) to inhibit growth in data set [1] (MIC). Turning to `COc1c(C(N)=O)c2c3ccccc3[nH]c2c2c1c1ccccc1n2C`, the minimal inhibitory concentration (MIC) in data set [1] was greater than 128 µM.

On to `COc1c(C#N)c2c3ccccc3[nH]c2c2c1c1ccccc1n2C`, for which the MCC in data set [2] and in data set [3] was 5 µg/mL throughout. Further, the MIC was greater than 200 µM in the data set on Bacillus anthracis and greater than 128 µM in data set [1]. Also, in the data set on Human alphaherpesvirus 2, the Activity is reported as 95%. For the compound `COc1c(C#N)c2c3ccccc3[nH]c2c2[nH]c3ccccc3c12`, the minimal inhibitory concentration (MIC) with Bacillus anthracis was 6.3 µM (≈ 1.96 µg/mL); in data set [1], greater than 128 µM. `O=C(O)c1cn(C2CC2)c2cc(N3CCNCC3)c(F)cc2c1=O` [CIPROFLOXACIN HYDROCHLORIDE] returned an MIC against Bacillus anthracis of 0.1 µM. Regarding `N#Cc1c(O)c2c3ccccc3n(Cc3ccccc3)c2c2[nH]c3ccccc3c12`, the figures for the minimal inhibitory concentration (MIC) (against Bacillus anthracis; in data set [1]) were 1.6 µM (≈ 0.62 µg/mL) and 60.6 µM (≈ 23.5 µg/mL), respectively. Taken in the same sequence, the figures for `COc1c(C#N)c2c3ccccc3n(C)c2c2c1c1ccccc1n2C` were greater than 200 µM and greater than 128 µM. On to `N#Cc1c(O)c2c3ccccc3[nH]c2c2[nH]c3ccccc3c12`, for which the values for the MIC (in the data set with Bacillus anthracis; in data set [1]) were 1.6 µM (≈ 0.476 µg/mL) and 15 µM (≈ 4.46 µg/mL), respectively. Take `COc1c(C#N)c2c3ccccc3[nH]c2c2c1c1ccccc1n2Cc1ccccc1`: the minimal inhibitory concentration (MIC) in the data set with Bacillus anthracis was greater than 200 µM; in data set [1], 44.1 µM (≈ 17.7 µg/mL). The like results for `Cn1c2ccccc2c2c(O)c(C#N)c3c4ccccc4[nH]c3c21` were, in that order, 6.3 µM (≈ 1.96 µg/mL) and 56.6 µM (≈ 17.6 µg/mL). Take `COc1c(C#N)c2c3ccccc3n(C)c2c2[nH]c3ccccc3c12`: the values for the minimal inhibitory concentration (MIC) (against Bacillus anthracis; in data set [1]) were greater than 200 µM and greater than 128 µM, respectively.

As to `CN[C@@H]1C[C@H]2O[C@@](C)([C@@H]1OC)n1c3ccccc3c3c4c(c5c6ccccc6n2c5c31)C(=O)NC4` [STAUROSPORINE], the MIC came to 128 µM (≈ 59.7 µg/mL) with Bacillus anthracis and 14.7 µM (≈ 6.86 µg/mL) in data set [1].
